{"data": "Published values pooled from the literature", "target": "Delta-type opioid receptor (Oprd1, Rattus norvegicus, UniProt P33533)", "setting": "cell membranes", "note": "Lines come from different studies, so protocols differ."}
{"SMILES": "Cc1cc(O)cc(C)c1C[C@H](N)C(=O)N1CCc2ccc(Cc3cccc([N+](=O)[O-])c3)cc2C1", "test": "ligand displacement, radioligand", "measurement": "Ki", "value": "2.5 nM"}
{"SMILES": "Cc1cc(O)cc(C)c1C[C@H](C)C(=O)N[C@@H]1CCCCC[C@@H](C(N)=O)NC(=O)[C@H](Cc2ccccc2)NC(=O)[C@H](Cc2ccccc2)NC1=O", "test": "ligand displacement, radioligand", "measurement": "Ki", "value": "18.7 nM"}
{"SMILES": "Cc1cc(O)cc(C)c1C[C@H](N)C(=O)N[C@@H]1CCN(C(=O)c2ccccc2)c2ccc(Cc3ccc4ccccc4c3)cc21", "test": "GTPγS binding, antagonist", "measurement": "Kb", "value": "15 nM"}
{"SMILES": "Cc1cccc(C)c1C[C@H](NC(=O)[C@@H](CCCNC(=N)N)NC(=O)[C@@H](N)Cc1c(C)cc(O)cc1C)C(=O)N[C@@H](CCCCN)C(N)=O", "test": "ligand displacement, radioligand", "measurement": "Ki", "value": "105 nM"}
{"SMILES": "Cc1cc(O)cc(C)c1C[C@H](C)C(=O)N[C@@H]1C/C=C\\CC[C@@H](C(N)=O)NC(=O)[C@H](Cc2ccccc2)NC(=O)[C@H](Cc2ccccc2)NC1=O", "test": "ligand displacement, radioligand", "measurement": "Ki", "value": "7.67 nM"}
{"SMILES": "Cc1cc(O)cc(C)c1C[C@H](N)C(=O)N[C@H](CCCNC(=N)N)C(=O)N[C@@H](Cc1c(C)cccc1C(C)C)C(=O)N[C@@H](CCCCN)C(N)=O", "test": "ligand displacement, radioligand", "measurement": "Ki", "value": "77.1 nM"}
{"SMILES": "Cc1cc(O)cc(C)c1C[C@H](N)C(=O)N[C@@H]1CCN(S(C)(=O)=O)c2ccc(CN3CCc4ccccc4C3)cc21", "test": "GTPγS binding, antagonist", "measurement": "Kb", "value": "0.85 nM"}
{"SMILES": "Cc1cc(O)cc(C)c1C[C@H](N)C(=O)N1CCc2ccc(Cc3cccc(N)c3)cc2C1", "test": "ligand displacement, radioligand", "measurement": "Ki", "value": "5.5 nM"}
{"SMILES": "NC(N)=Nc1ccc2[nH]c3c(c2c1)C[C@@]1(O)[C@H]2Cc4ccc(O)c5c4[C@@]1(CCN2CC1CC1)[C@H]3O5", "test": "ligand displacement, radioligand", "measurement": "Ki", "value": "2.86 nM"}
{"SMILES": "Cc1cccc(Cc2ccc3c(c2)CN(C(=O)[C@@H](N)Cc2c(C)cc(O)cc2C)CC3)c1", "test": "ligand displacement, radioligand", "measurement": "Ki", "value": "3 nM"}
{"SMILES": "Cc1cc(C)c(C[C@H](NC(=O)[C@@H](CCCNC(=N)N)NC(=O)[C@@H](N)Cc2c(C)cc(O)cc2C)C(=O)N[C@@H](CCCCN)C(N)=O)c(C)c1", "test": "ligand displacement, radioligand", "measurement": "Ki", "value": "329 nM"}
{"SMILES": "Cc1cc(O)cc(C)c1C[C@H](N)C(=O)N1CCc2ccc(Cc3ccccc3N)cc2C1", "test": "ligand displacement, radioligand", "measurement": "Ki", "value": "9 nM"}
{"SMILES": "N=C(N)NCCC[C@H]1NC(=O)[C@H](Cc2ccc(O)cc2)NC(=O)[C@H](CCCCN)NC(=O)[C@H](Cc2ccccc2)NC1=O", "test": "ligand displacement, radioligand", "measurement": "Ki", "value": "64 nM"}
